The nature of series [1]: Hepatotoxicity in C57BL/6 mouse assessed as effect on total bilirubin level in serum. The series is classed as toxicity.
For series [2], the system named is B16-F10. The series is described as follows: Induction of cell cycle arrest in mouse B16-F10 cells assessed as accumulation of cells in G2/M phase at 25 nM measured after 48 hrs by PI/RNaseA staining based flow cytometry analysis (Rvb= 5.76%). In kind it is functional.
Series [3] is described as follows: Antiproliferative activity against human YCC-11 cells assessed as inhibition of cell viability. The series is classed as functional, cell-based.
For another series, the system named is A549. The series is described as follows: Antiproliferative activity against human A549 cells assessed as inhibition of cell viability measured for 48 hrs by microplate reader based CCK-8 assay. In kind it is functional. The settings on record: A549, 48 h.
Series [4] has as its system B16-F10. The series is described as follows: Upregulation of AC-H3 in mouse B16-F10 cells incubated for 12 hrs by Western blot analysis. In kind it is functional, cell-based. The settings on record: dose 20-200 nM, DDE = dose-dependent effect. Summed up:
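B16-F10 cells (5 × 10⁵/well) treated 12 h with DMSO or compound, lysed in RIPA buffer. 30 μg protein separated by SDS-PAGE and blotted onto PVDF. Blocked 5% BSA 2 h, primary antibody overnight at 4 °C, secondary 1.5 h. Ac-H3 probed, with histone H3 and GAPDH as loading controls; band density quantified; three independent experiments.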
In general terms: Immunoblotting shows a protein as a band on a membrane.

A short description of series [5]: Nephrotoxicity in C57BL/6 mouse assessed as effect on globulin GLO level in serum. The series is classed as toxicity. To be noted: in vivo.
In series [6] the test system is B16-F10. Put plainly: Induction of apoptosis in mouse B16-F10 cells assessed as early apoptotic cells at 100 nM incubated for 48 hrs by Annexin V-FITC/PI analysis (reference value: 1.68 %). In kind it is functional.
The test system of series [7] is B16-F10. The series is described as follows: Induction of apoptosis in mouse B16-F10 cells assessed as early apoptotic cells at 25 nM incubated for 48 hrs by Annexin V-FITC/PI analysis (reference value: 1.68 %). In kind it is functional.
A further series concerns HCT-116. The series is described as follows: Antiproliferative activity against human HCT-116 cells assessed as inhibition of cell viability measured for 48 hrs by microplate reader based MTT assay. The series is classed as functional. The settings on record: HCT-116, 48 h. Summed up:
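Cells grown in RPMI-1640 with 10% FBS and seeded at 5000 cells/well. After overnight attachment, compound was added in medium with 0.1% DMSO for 48 h at 37 °C. Read-out was MTT for HCT-116, B16-F10 and A549, and CCK-8 for Jurkat (0.5 mg/mL, 4 h), with absorbance at 570 nm. IC50 from nonlinear regression; at least three independent experiments.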

In a further series the target is Tubulin (Sus scrofa, UniProt P02554+P02550). The series is described as follows: Inhibition of pig brain tubulin polymerization by spectrometric method. Summed up:
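Phosphocellulose-purified pig brain tubulin mixed with graded compound concentrations in PEM buffer (100 mM PIPES, 1 mM MgCl2, 1 mM EGTA) plus 1 mM GTP and 5% glycerol. Absorbance at 340 nm and 37 °C; plateau absorbance used to calculate IC50.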

Our source for the Activity and IC50 values is ChEMBL document CHEMBL5096187, “Efficient Synthesis and Bioevaluation of Novel Dual Tubulin/Histone Deacetylase 3 Inhibitors as Potential Anticancer Agents” (J Med Chem, 2021).

In the case of `COc1cc(C(=O)c2csc(-c3ccc(NC(=O)CCCC(=O)Nc4ccccc4N)cc3)n2)cc(OC)c1OC`, the Activity result was “Non-Toxic” in series [1]; 15.98% in the series with B16-F10 [2]; “Dde” in the series on B16-F10 [4]; “Non-Toxic” in series [5]; 5.83% in the series with B16-F10 [6]; 10.9% in the series with B16-F10 [7]. For the same compound, the IC50 in series [3] was 300 nM; with A549, 140 nM; with HCT-116, 50 nM; at Tubulin, 12200 nM.

In general, IC50 refers to the concentration needed to halve the response being measured.
